Assay results taken from ChEMBL document CHEMBL1777788, “Synthesis and in vitro antimicrobial activities of new (cyano-NNO-azoxy)pyrazole derivatives” (2011).
Values after ≈ are worked out from the molar mass of the structure shown.

Legend:
Nakaseomyces glabratus [1] = assay: Antimicrobial activity against Candida glabrata isolate 32 after 48 hrs by microdilution broth method; assay type: functional; conditions: isolate 32, 48 h
How it was run: (§1)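 Yeasts were grown overnight on Sabouraud dextrose agar at 35°C, suspended in water, and adjusted at 530 nm to McFarland 0.5 (approximately 1-5 x 10^6 CFU/ml). They were then diluted 1:100 and 1:20 in RPMI 1640 with 0.165 M MOPS and 2% glucose. Compound in DMSO was tested at ten concentrations, 0.25–256 mg/L, with incubation at 35°C. At 48 h, MIC was read spectrophotometrically as 50% turbidity reduction versus growth control.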

Candida albicans [2] = assay: Antimicrobial activity against Candida albicans isolate 48 after 48 hrs by microdilution broth method; assay type: functional; conditions: isolate 48, 48 h; how it was run: as §1
Proteus mirabilis = assay: Antimicrobial activity against Proteus mirabilis isolate after 24 hrs by microdilution broth method
Candida albicans [3] = assay: Antimicrobial activity against Candida albicans isolate 41 after 48 hrs by microdilution broth method; assay type: functional; conditions: isolate 41, 48 h; how it was run: as §1
Staphylococcus aureus [4] = assay: Antimicrobial activity against methicillin-resistant Staphylococcus aureus isolate after 24 hrs by microdilution broth method
Pichia kudriavzevii [5] = assay: Antimicrobial activity against Candida krusei isolate 48 after 48 hrs by microdilution broth method; assay type: functional
Escherichia coli = assay: Antimicrobial activity against Escherichia coli isolate after 24 hrs by microdilution broth method
[6] = tested on: Cryptococcus deneoformans; assay: Antimicrobial activity against Cryptococcus neoformans var. neoformans isolate 30 after 48 hrs by microdilution broth method; assay type: functional; conditions: isolate 30, 48 h; how it was run: as §1
Pichia kudriavzevii [7] = assay: Antimicrobial activity against Candida krusei isolate 31 after 48 hrs by microdilution broth method; assay type: functional; conditions: isolate 31, 48 h; how it was run: as §1
Candida tropicalis [8] = assay: Antimicrobial activity against Candida tropicalis isolate 11 after 48 hrs by microdilution broth method; assay type: functional; conditions: isolate 11, 48 h; how it was run: as §1
Candida parapsilosis [9] = assay: Antimicrobial activity against Candida parapsilosis isolate 19 after 48 hrs by microdilution broth method; assay type: functional; conditions: Lodderomyces parapsilosis, isolate 19, 48 h; how it was run: as §1
Candida parapsilosis [10] = assay: Antimicrobial activity against Candida parapsilosis ATCC 22019 after 48 hrs by microdilution broth method; assay type: functional; conditions: Lodderomyces parapsilosis, ATCC 22019, 48 h; how it was run: as §1
Candida albicans [11] = assay: Antimicrobial activity against Candida albicans isolate 47 after 48 hrs by microdilution broth method; assay type: functional; conditions: isolate 47, 48 h; how it was run: as §1
Nakaseomyces glabratus [12] = assay: Antimicrobial activity against Candida glabrata isolate 49 after 48 hrs by microdilution broth method; assay type: functional; how it was run: as §1
Nakaseomyces glabratus [13] = assay: Antimicrobial activity against Candida glabrata isolate 46 after 48 hrs by microdilution broth method; assay type: functional; how it was run: as §1
Candida parapsilosis [14] = assay: Antimicrobial activity against Candida parapsilosis isolate 44 after 48 hrs by microdilution broth method; assay type: functional; conditions: Lodderomyces parapsilosis, isolate 44, 48 h; how it was run: as §1
Candida tropicalis [15] = assay: Antimicrobial activity against Candida tropicalis isolate 33 after 48 hrs by microdilution broth method; assay type: functional; conditions: isolate 33, 48 h; how it was run: as §1
Pichia kudriavzevii [16] = assay: Antimicrobial activity against Candida krusei ATCC 6258 after 48 hrs by microdilution broth method; assay type: functional; conditions: ATCC 6258, 48 h
[17] = tested on: Cryptococcus deneoformans; assay: Antimicrobial activity against Cryptococcus neoformans var. neoformans isolate 27 after 48 hrs by microdilution broth method; assay type: functional; conditions: isolate 27, 48 h; how it was run: as §1
Candida tropicalis [18] = assay: Antimicrobial activity against Candida tropicalis isolate 22 after 48 hrs by microdilution broth method; assay type: functional; conditions: isolate 22, 48 h; how it was run: as §1
[19] = tested on: Cryptococcus deneoformans; assay: Antimicrobial activity against Cryptococcus neoformans var. neoformans isolate 25 after 48 hrs by microdilution broth method; assay type: functional; conditions: isolate 25, 48 h; how it was run: as §1
Pseudomonas aeruginosa [20] = assay: Antimicrobial activity against Pseudomonas aeruginosa isolate 2 after 24 hrs by microdilution broth method; conditions: isolate 2, 24 h
Candida parapsilosis [21] = assay: Antimicrobial activity against Candida parapsilosis isolate 26 after 48 hrs by microdilution broth method; assay type: functional; conditions: Lodderomyces parapsilosis, isolate 26, 48 h; how it was run: as §1
Staphylococcus aureus [22] = assay: Antimicrobial activity against methicillin-susceptible Staphylococcus aureus isolate after 24 hrs by microdilution broth method
[23] = tested on: Cryptococcus deneoformans; assay: Antimicrobial activity against Cryptococcus neoformans var. neoformans isolate 14 after 48 hrs by microdilution broth method; assay type: functional; conditions: isolate 14, 48 h; how it was run: as §1
Pichia kudriavzevii [24] = assay: Antimicrobial activity against Candida krusei isolate 43 after 48 hrs by microdilution broth method; assay type: functional
Nakaseomyces glabratus [25] = assay: Antimicrobial activity against Candida glabrata isolate 30 after 48 hrs by microdilution broth method; assay type: functional; how it was run: as §1
Candida albicans [26] = assay: Antimicrobial activity against Candida albicans isolate 31 after 48 hrs by microdilution broth method; assay type: functional; conditions: isolate 31, 48 h; how it was run: as §1
Pseudomonas aeruginosa [27] = assay: Antimicrobial activity against Pseudomonas aeruginosa isolate 1 after 24 hrs by microdilution broth method; conditions: isolate 1, 24 h

Row | SMILES | MIC (Nakaseomyces glabratus [1]) [µg/mL] | MIC (Candida albicans [2]) [µg/mL] | MIC (Proteus mirabilis) [µg/mL] | MIC (Candida albicans [3]) [µg/mL] | MIC (Staphylococcus aureus [4]) [µg/mL] | MIC (Pichia kudriavzevii [5]) [µg/mL] | MIC (Escherichia coli) [µg/mL] | MIC [6] [µg/mL] | MIC (Pichia kudriavzevii [7]) [µg/mL] | MIC (Candida tropicalis [8]) [µg/mL] | MIC (Candida parapsilosis [9]) [µg/mL] | MIC (Candida parapsilosis [10]) [µg/mL] | MIC (Candida albicans [11]) [µg/mL] | MIC (Nakaseomyces glabratus [12]) [µg/mL] | MIC (Nakaseomyces glabratus [13]) [µg/mL] | MIC (Candida parapsilosis [14]) [µg/mL] | MIC (Candida tropicalis [15]) [µg/mL] | MIC (Pichia kudriavzevii [16]) [µg/mL] | MIC [17] [µg/mL] | MIC (Candida tropicalis [18]) [µg/mL] | also measured
1 | Cc1cc(-c2nn(C)c(C)c2/[N+]([O-])=N/C#N)nn1C | > 128 | > 128 | > 128 | > 128 | 32 (≈ 123 µM) | > 128 | > 128 | 16 (≈ 61.7 µM) | > 128 | > 128 | > 128 | > 128 | > 128 | > 128 | > 128 | > 128 | > 128 | > 128 | 16 (≈ 61.7 µM) | > 128 | MIC [19]: 16 µg/mL (≈ 61.7 µM); MIC (Pseudomonas aeruginosa [20]): > 128 µg/mL; MIC (Candida parapsilosis [21]): > 128 µg/mL; MIC (Staphylococcus aureus [22]): 32 µg/mL (≈ 123 µM); MIC [23]: 16 µg/mL (≈ 61.7 µM); MIC (Pichia kudriavzevii [24]): > 128 µg/mL; MIC (Nakaseomyces glabratus [25]): > 128 µg/mL; MIC (Candida albicans [26]): 64 µg/mL (≈ 247 µM); MIC (Pseudomonas aeruginosa [27]): > 128 µg/mL
2 | Cc1cc(-c2nn(C)c(C)c2/[N+]([O-])=N/C#N)no1 | 64 (≈ 260 µM) | > 128 | > 128 | 128 (≈ 520 µM) | 8 (≈ 32.5 µM) | 128 (≈ 520 µM) | > 128 | 8 (≈ 32.5 µM) | 128 (≈ 520 µM) | > 128 | 128 (≈ 520 µM) | 128 (≈ 520 µM) | > 128 | 128 (≈ 520 µM) | 128 (≈ 520 µM) | 128 (≈ 520 µM) | > 128 | 64 (≈ 260 µM) | 4 (≈ 16.2 µM) | > 128 | MIC [19]: 8 µg/mL (≈ 32.5 µM); MIC (Pseudomonas aeruginosa [20]): > 128 µg/mL; MIC (Candida parapsilosis [21]): 128 µg/mL (≈ 520 µM); MIC (Staphylococcus aureus [22]): 16 µg/mL (≈ 65 µM); MIC [23]: 4 µg/mL (≈ 16.2 µM); MIC (Pichia kudriavzevii [24]): 64 µg/mL (≈ 260 µM); MIC (Nakaseomyces glabratus [25]): 128 µg/mL (≈ 520 µM); MIC (Candida albicans [26]): 128 µg/mL (≈ 520 µM); MIC (Pseudomonas aeruginosa [27]): > 128 µg/mL
3 | Cc1cc(-c2nn(C)c(C)c2/[N+]([O-])=N/C#N)on1 | 32 (≈ 130 µM) | 128 (≈ 520 µM) | > 128 | 64 (≈ 260 µM) | 2 (≈ 8.12 µM) | 64 (≈ 260 µM) | > 128 | 2 (≈ 8.12 µM) | 64 (≈ 260 µM) | 128 (≈ 520 µM) | 128 (≈ 520 µM) | 128 (≈ 520 µM) | 128 (≈ 520 µM) | 128 (≈ 520 µM) | 128 (≈ 520 µM) | 128 (≈ 520 µM) | 128 (≈ 520 µM) | 32 (≈ 130 µM) | 2 (≈ 8.12 µM) | > 128 | MIC [19]: 2 µg/mL (≈ 8.12 µM); MIC (Pseudomonas aeruginosa [20]): > 128 µg/mL; MIC (Candida parapsilosis [21]): 128 µg/mL (≈ 520 µM); MIC (Staphylococcus aureus [22]): 4 µg/mL (≈ 16.2 µM); MIC [23]: 2 µg/mL (≈ 8.12 µM); MIC (Pichia kudriavzevii [24]): 32 µg/mL (≈ 130 µM); MIC (Nakaseomyces glabratus [25]): 128 µg/mL (≈ 520 µM); MIC (Candida albicans [26]): 128 µg/mL (≈ 520 µM); MIC (Pseudomonas aeruginosa [27]): > 128 µg/mL
4 | Cc1c(/[N+]([O-])=N/C#N)c(-c2ccccn2)nn1C | 4 (≈ 16.5 µM) | 128 (≈ 528 µM) | > 128 | 16 (≈ 66 µM) | 32 (≈ 132 µM) | 8 (≈ 33 µM) | > 128 | 8 (≈ 33 µM) | 16 (≈ 66 µM) | 128 (≈ 528 µM) | 128 (≈ 528 µM) | 128 (≈ 528 µM) | 128 (≈ 528 µM) | 128 (≈ 528 µM) | 64 (≈ 264 µM) | 128 (≈ 528 µM) | 128 (≈ 528 µM) | 16 (≈ 66 µM) | 16 (≈ 66 µM) | 128 (≈ 528 µM) | MIC [19]: 8 µg/mL (≈ 33 µM); MIC (Pseudomonas aeruginosa [20]): > 128 µg/mL; MIC (Candida parapsilosis [21]): 128 µg/mL (≈ 528 µM); MIC (Staphylococcus aureus [22]): 64 µg/mL (≈ 264 µM); MIC [23]: 16 µg/mL (≈ 66 µM); MIC (Pichia kudriavzevii [24]): 16 µg/mL (≈ 66 µM); MIC (Nakaseomyces glabratus [25]): 64 µg/mL (≈ 264 µM); MIC (Candida albicans [26]): 64 µg/mL (≈ 264 µM); MIC (Pseudomonas aeruginosa [27]): > 128 µg/mL
5 | Cc1c(/[N+]([O-])=N/C#N)c(-c2cccs2)nn1C | 0.25 (≈ 1.01 µM) | 1 (≈ 4.04 µM) | > 128 | 0.5 (≈ 2.02 µM) | 4 (≈ 16.2 µM) | 0.5 (≈ 2.02 µM) | > 128 | 2 (≈ 8.09 µM) | 0.5 (≈ 2.02 µM) | 8 (≈ 32.4 µM) | 16 (≈ 64.7 µM) | 16 (≈ 64.7 µM) | 1 (≈ 4.04 µM) | 0.25 (≈ 1.01 µM) | 0.25 (≈ 1.01 µM) | 8 (≈ 32.4 µM) | 8 (≈ 32.4 µM) | 0.5 (≈ 2.02 µM) | 2 (≈ 8.09 µM) | 16 (≈ 64.7 µM) | MIC [19]: 2 µg/mL (≈ 8.09 µM); MIC (Pseudomonas aeruginosa [20]): > 128 µg/mL; MIC (Candida parapsilosis [21]): 8 µg/mL (≈ 32.4 µM); MIC (Staphylococcus aureus [22]): 8 µg/mL (≈ 32.4 µM); MIC [23]: 2 µg/mL (≈ 8.09 µM); MIC (Pichia kudriavzevii [24]): 1 µg/mL (≈ 4.04 µM); MIC (Nakaseomyces glabratus [25]): 0.25 µg/mL (≈ 1.01 µM); MIC (Candida albicans [26]): 1 µg/mL (≈ 4.04 µM); MIC (Pseudomonas aeruginosa [27]): > 128 µg/mL
